In ChEMBL document CHEMBL1914356, “Maslinic acid derivatives induce significant apoptosis in b16f10 murine melanoma cells” (2011):
Calls of active or inactive are those of the source. The rule behind the calls is not given here.

Legend:
B16-F10 [1] = experiment: Induction of apoptosis in mouse B16F10 cells assessed as total apoptosis at 1 to 10 uM after 24 hrs using annexin V-FITC/propidium iodide staining by flow cytometry; format: functional, cell-based
Outline: (§1)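 B16-F10 cells grown in DMEM with 4 mM L-glutamine, 1.5 g/L bicarbonate, 1 mM pyruvate, 4.5 g/L glucose, 10% FBS. Seeded at 300,000 cells/well in 6-well dishes, treated 24 h later with compound in DMSO. Vehicle and medium-only controls. Detached with EDTA-trypsin, PBS-washed, stained with annexin V-FITC and PI 15 min at room temperature in dark. Total apoptosis = early + late. Mean ± SD, two independent experiments.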

B16-F10 [2] = experiment: Induction of apoptosis in mouse B16F10 cells assessed as total apoptosis at 1 to 10 uM after 48 hrs using annexin V-FITC/propidium iodide staining by flow cytometry; format: functional, cell-based; outline: as §1
B16-F10 [3] = experiment: Induction of apoptosis in mouse B16F10 cells assessed as necrotic cells at 30 uM after 24 hrs using annexin V-FITC/propidium iodide staining by flow cytometry; format: functional
Outline: (§2)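 B16-F10 cells grown in DMEM with 4 mM L-glutamine, 1 mM pyruvate, 4.5 g/L glucose and 10% FBS. 300,000 cells/well were plated, then treated in DMSO after 24 h. Vehicle and medium-alone controls were included. Cells were detached with EDTA-trypsin, PBS-washed and set at 1 × 10^6 cells/mL in binding buffer. Annexin V-FITC/PI staining ran 15 min at room temperature in the dark, followed by flow cytometry within 1 h.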

B16-F10 [4] = experiment: Induction of apoptosis in mouse B16F10 cells assessed as early/late apoptotic cells at 30 uM after 24 hrs using annexin V-FITC/propidium iodide staining by flow cytometry; format: functional; outline: as §2
B16-F10 [5] = experiment: Induction of apoptosis in mouse B16F10 cells assessed as total apoptosis at 20 uM after 24 hrs using annexin V-FITC/propidium iodide staining by flow cytometry; format: functional
Outline: (§3)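 B16-F10 cells in DMEM/10% FBS were plated at 300,000 cells/well, then treated 24 h later, in duplicate, in DMSO at […] for 24 or 48 h. Vehicle and medium controls were included. Annexin V-FITC/PI staining ran 15 min at room temperature in the dark. Total apoptosis (early + late) was read by flow cytometry as mean ± SD from two independent experiments.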

B16-F10 [6] = experiment: Induction of apoptosis in mouse B16F10 cells assessed as total apoptosis at 20 uM after 48 hrs using annexin V-FITC/propidium iodide staining by flow cytometry; format: functional, cell-based; outline: as §3
B16-F10 [7] = experiment: Induction of apoptosis in mouse B16F10 cells assessed as total apoptosis at 1 uM after 24 hrs using annexin V-FITC/propidium iodide staining by flow cytometry; format: functional; outline: as §1

| SMILES | Activity (B16-F10 [1]) | Activity (B16-F10 [2]) | Activity (B16-F10 [3]) [%] | Activity (B16-F10 [4]) [%] | Activity (B16-F10 [5]) [%] | Activity (B16-F10 [6]) | Activity (B16-F10 [7]) [%] |
| --- | --- | --- | --- | --- | --- | --- | --- |
| CC(=O)O[C@@H]1C[C@]2(C)[C@H]3CC=C4[C@@H]5CC(C)(C)CC[C@]5(C#N)CC[C@@]4(C)[C@]3(C)CC[C@H]2C(C)(C)[C@H]1OC(C)=O | Active | inactive | <10 | 80 | 70 | Active | 68.62 |
| CC1(C)CC[C@]2(C#N)CC[C@]3(C)C(=CC[C@@H]4[C@@]5(C)C[C@@H](O)[C@H](O)C(C)(C)[C@@H]5CC[C@]43C)[C@@H]2C1 | Active | inactive | <10 | 80 | 70 | Active | 78.75 |
| CC1(C)CC[C@]2(C(=O)OCc3ccccc3)CC[C@]3(C)C(=CC[C@@H]4[C@@]5(C)C[C@@H](O)[C@H](O)C(C)(C)[C@@H]5CC[C@]43C)[C@@H]2C1 [BENZYL MASLINATE] | Active | inactive | <10 | 80 | > 70 | Active | 87.5 |
